# Results from ChEMBL document CHEMBL2384906, “Biological activity, design, synthesis and structure activity relationship of some novel derivatives of curcumin containing sulfonamides” (Eur J Med Chem, 2013).
# The source made the active and inactive calls. The calls are words filed in the database; no cut-off is given here.
# Key:
# [1] = test system: Bacillus cereus; experiment: Antimicrobial activity against Bacillus cereus MTCC 7350 after 24 hrs by broth micro serial dilution method; format: functional; details: MTCC 7350, 24 h
# How it was run: (§1)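 This was broth microdilution in autoclaved Mueller-Hinton broth. 150 µL of compound per well was serially diluted […], and 50 µL of test organism was added. Plates were incubated 24 h at 37 °C and optical density was read.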
# [2] = test system: Trichoderma viride; experiment: Antifungal activity against Trichoderma viride MTCC 1107 assessed as zone of inhibition at 80 uM after 48 hrs by disc diffusion method; format: functional; details: MTCC 1107, 48 h, read-out: IZ
# How it was run: (§2)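 Spores from 4-day potato dextrose agar cultures, suspended in sterile water at 1.5 × 10⁵ CFU/mL. 0.2 mL was spread on potato dextrose agar. 5 mm filter-paper discs soaked with test compound were laid on the lawn. Incubation was 48 h at 28 °C, then the inhibition zone was measured in mm. Fluconazole was the positive control and acetone the negative control.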
# [3] = test system: Pseudomonas aeruginosa; experiment: Antimicrobial activity against Pseudomonas aeruginosa ATCC 15499 assessed as diameter of inhibition zone at 20 uM after 24 hrs by Kirby -Baur disc diffusion method; format: functional
# How it was run: (§3)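 Kirby-Bauer disc diffusion was used. Acetone stocks (160 µM) were serially doubled down to 80, 40 and 20 µM. 4 µL of each went onto 5 mm sterile paper discs, which were dried 30 min at 50 °C. Inoculum was 1.5 × 10⁸ CFU/mL diluted to 3 × 10² CFU/mL, and 50 µL was spread on Mueller-Hinton agar. After 24 h at 37 °C the inhibition-zone diameter was measured. Ciprofloxacin served as positive control.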
# [4] = test system: Escherichia coli; experiment: Antimicrobial activity against Escherichia coli ATCC 35218 assessed as diameter of inhibition zone at 20 uM after 24 hrs by Kirby -Baur disc diffusion method; format: functional; how it was run: as §3
# [5] = test system: Trichoderma viride; experiment: Antifungal activity against Trichoderma viride MTCC 1107 assessed as zone of inhibition at 20 uM after 48 hrs by disc diffusion method; format: functional; how it was run: as §2
# [6] = test system: Trichoderma viride; experiment: Antifungal activity against Trichoderma viride MTCC 1107 assessed as zone of inhibition at 40 uM after 48 hrs by disc diffusion method; format: functional; details: MTCC 1107, 48 h, read-out: IZ; how it was run: as §2
# [7] = test system: Aspergillus niger; experiment: Antifungal activity against Aspergillus niger MTCC 1108 after 48 hrs; format: functional
# [8] = test system: Staphylococcus aureus; experiment: Antimicrobial activity against Staphylococcus aureus ATCC 11632 assessed as diameter of inhibition zone at 80 uM after 24 hrs by Kirby -Baur disc diffusion method; format: functional; details: ATCC 11632, 24 h, read-out: DIZ; how it was run: as §3
# [9] = test system: Bacillus cereus; experiment: Antimicrobial activity against Bacillus cereus MTCC 7350 assessed as diameter of inhibition zone at 40 uM after 24 hrs by Kirby -Baur disc diffusion method; format: functional; how it was run: as §3
# [10] = test system: Pseudomonas aeruginosa; experiment: Antimicrobial activity against Pseudomonas aeruginosa ATCC 15499 assessed as diameter of inhibition zone at 80 uM after 24 hrs by Kirby -Baur disc diffusion method; format: functional; details: ATCC 15499, 24 h, read-out: DIZ; how it was run: as §3
# [11] = test system: Aspergillus flavus; experiment: Antifungal activity against Aspergillus flavus MTCC 1021 after 48 hrs; format: functional
# [12] = test system: Mus musculus; experiment: Antiinflammatory activity in mouse assessed as inhibition of carrageenan-induced increase in paw volume at 200 mg/kg administered 1 hr prior to carrageenan challenge measured after 3 hrs relative to control; format: functional
# How it was run: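 Mice were fasted 2 h and placed in groups of five. Controls received saline i.p. Phenylbutazone was given at 100 mg/kg i.p., curcumin at 200 mg/kg i.p., and derivatives at 200 mg/kg. After 1 h, 0.1 mL of 1% carrageenan in saline was injected subplantar into the right hind paw. Paw volume was followed by plethysmometer for 3 h, and % inhibition was calculated as (Vc − Vt)/Vc × 100.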
# [13] = test system: Curvularia lunata; experiment: Antifungal activity against Curvularia lunata MTCC 581 assessed as zone of inhibition at 40 uM after 48 hrs by disc diffusion method; format: functional; details: MTCC 581, 48 h, read-out: IZ; how it was run: as §2
# [14] = test system: HCT-116; experiment: Cytotoxicity against human HCT116 cells after 24 hrs by MTT assay; format: functional, cell-based
# How it was run: (§4)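 The MTT assay seeded 5 × 10⁴ cells per well and grew them 24 h in RPMI 1640 with compound at 2.5–200 µM. Medium without cells was the blank and adriamycin the positive control. MTT was added for 4 h at 37 °C, formazan was solubilised, and absorbance was read at 570 nm. IC50 is the concentration that cuts viability 50% against untreated cells.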
# [15] = test system: Staphylococcus aureus; experiment: Antimicrobial activity against Staphylococcus aureus ATCC 11632 assessed as diameter of inhibition zone at 40 uM after 24 hrs by Kirby -Baur disc diffusion method; format: functional; how it was run: as §3
# [16] = test system: Curvularia lunata; experiment: Antifungal activity against Curvularia lunata MTCC 581 assessed as zone of inhibition at 20 uM after 48 hrs by disc diffusion method; format: functional; how it was run: as §2
# [17] = test system: Bacillus cereus; experiment: Antimicrobial activity against Bacillus cereus MTCC 7350 assessed as diameter of inhibition zone at 80 uM after 24 hrs by Kirby -Baur disc diffusion method; format: functional; details: MTCC 7350, 24 h, read-out: DIZ; how it was run: as §3
# [18] = test system: HeLa; experiment: Cytotoxicity against human HeLa cells after 24 hrs by MTT assay; format: functional, cell-based; how it was run: as §4
# [19] = test system: Curvularia lunata; experiment: Antifungal activity against Curvularia lunata MTCC 581 after 48 hrs; format: functional; details: MTCC 581, 48 h
# [20] = test system: HepG2; experiment: Cytotoxicity against human HepG2 cells after 24 hrs by MTT assay; format: functional, cell-based; how it was run: as §4
# [21] = test system: Curvularia lunata; experiment: Antifungal activity against Curvularia lunata MTCC 581 assessed as zone of inhibition at 80 uM after 48 hrs by disc diffusion method; format: functional; details: MTCC 581, 48 h, read-out: IZ; how it was run: as §2
# [22] = test system: Trichoderma viride; experiment: Antifungal activity against Trichoderma viride MTCC 1107 after 48 hrs; format: functional; details: MTCC 1107, 48 h
# [23] = test system: Escherichia coli; experiment: Antimicrobial activity against Escherichia coli ATCC 35218 assessed as diameter of inhibition zone at 80 uM after 24 hrs by Kirby -Baur disc diffusion method; format: functional; details: ATCC 35218, 24 h, read-out: DIZ; how it was run: as §3
# [24] = test system: Pseudomonas aeruginosa; experiment: Antimicrobial activity against Pseudomonas aeruginosa ATCC 15499 assessed as diameter of inhibition zone at 40 uM after 24 hrs by Kirby -Baur disc diffusion method; format: functional; how it was run: as §3
# [25] = test system: Escherichia coli; experiment: Antimicrobial activity against Escherichia coli ATCC 35218 assessed as diameter of inhibition zone at 40 uM after 24 hrs by Kirby -Baur disc diffusion method; format: functional; how it was run: as §3
# [26] = test system: Pseudomonas aeruginosa; experiment: Antimicrobial activity against Pseudomonas aeruginosa ATCC 15499 after 24 hrs by broth micro serial dilution method; format: functional; details: ATCC 15499, 24 h; how it was run: as §1
# [27] = test system: Aspergillus niger; experiment: Antifungal activity against Aspergillus niger MTCC 1108 assessed as zone of inhibition at 80 uM after 48 hrs by disc diffusion method; format: functional; how it was run: as §2
# [28] = test system: Bacillus cereus; experiment: Antimicrobial activity against Bacillus cereus MTCC 7350 assessed as diameter of inhibition zone at 20 uM after 24 hrs by Kirby -Baur disc diffusion method; format: functional; how it was run: as §3
# [29] = test system: Staphylococcus aureus; experiment: Antimicrobial activity against Staphylococcus aureus ATCC 11632 assessed as diameter of inhibition zone at 20 uM after 24 hrs by Kirby -Baur disc diffusion method; format: functional; how it was run: as §3
# [30] = test system: Aspergillus flavus; experiment: Antifungal activity against Aspergillus flavus MTCC 1021 assessed as zone of inhibition at 80 uM after 48 hrs by disc diffusion method; format: functional; how it was run: as §2
# [31] = test system: QG-56; experiment: Cytotoxicity against human QG56 cells after 24 hrs by MTT assay; format: functional, cell-based; how it was run: as §4
# [32] = test system: Staphylococcus aureus; experiment: Antimicrobial activity against Staphylococcus aureus ATCC 11632 after 24 hrs by broth micro serial dilution method; format: functional; details: ATCC 11632, 24 h; how it was run: as §1
# [33] = test system: Escherichia coli; experiment: Antimicrobial activity against Escherichia coli ATCC 35218 after 24 hrs by broth micro serial dilution method; format: functional; details: ATCC 35218, 24 h; how it was run: as §1
structure (smiles),measurement,setting,value
COc1cc(/C=C/c2noc(/C=C/c3ccc(O)c(OC)c3)c2/N=N/c2ccc(S(=O)(=O)Nc3cc(C)on3)cc2)ccc1O,MIC,[1],> 80 µM
same,zone of inhibition at 80 µM,[2],12 mm
same,diameter of the inhibition zone (DIZ),[3],inactive
same,diameter of the inhibition zone (DIZ),[4],inactive
same,inhibition zone (IZ),[5],inactive
same,zone of inhibition at 40 µM,[6],9 mm
same,MIC,[7],inactive
same,zone of inhibition at 80 µM,[8],9 mm
same,diameter of the inhibition zone (DIZ),[9],inactive
same,zone of inhibition at 80 µM,[10],9 mm
same,MIC,[11],inactive
same,inhibition in vivo at 200 mg/kg,[12],22.5%
same,zone of inhibition at 40 µM,[13],9 mm
same,IC50,[14],Not Active
same,diameter of the inhibition zone (DIZ),[15],inactive
same,inhibition zone (IZ),[16],inactive
same,zone of inhibition at 80 µM,[17],9 mm
same,IC50,[18],Not Active
same,MIC,[19],> 80 µM
same,IC50,[20],Not Active
same,zone of inhibition at 80 µM,[21],12 mm
same,MIC,[22],> 80 µM
same,zone of inhibition at 80 µM,[23],9 mm
same,diameter of the inhibition zone (DIZ),[24],inactive
same,diameter of the inhibition zone (DIZ),[25],inactive
same,MIC,[26],> 80 µM
same,inhibition zone (IZ),[27],inactive
same,diameter of the inhibition zone (DIZ),[28],inactive
same,diameter of the inhibition zone (DIZ),[29],inactive
same,inhibition zone (IZ),[30],inactive
same,IC50,[31],Not Active
same,MIC,[32],> 80 µM
same,MIC,[33],> 80 µM
